Reference: ChEMBL document CHEMBL2177045, “Chemical subtleties in small-molecule modulation of peptide receptor function: the case of CXCR3 biaryl-type ligands” (J Med Chem, 2012)
The source made the active and inactive calls. The rule behind the calls is not given here.

Legend:
[1] = biological target: T1, C-X-C chemokine receptor type 3 (Homo sapiens) (UniProt P49682); assay: Agonist activity at CXCR3 expressed in HEK293 cells by [35S]GTPgamma binding assay relative to CXCL11; assay type: functional, cell-based
T1 sequence (whole entry): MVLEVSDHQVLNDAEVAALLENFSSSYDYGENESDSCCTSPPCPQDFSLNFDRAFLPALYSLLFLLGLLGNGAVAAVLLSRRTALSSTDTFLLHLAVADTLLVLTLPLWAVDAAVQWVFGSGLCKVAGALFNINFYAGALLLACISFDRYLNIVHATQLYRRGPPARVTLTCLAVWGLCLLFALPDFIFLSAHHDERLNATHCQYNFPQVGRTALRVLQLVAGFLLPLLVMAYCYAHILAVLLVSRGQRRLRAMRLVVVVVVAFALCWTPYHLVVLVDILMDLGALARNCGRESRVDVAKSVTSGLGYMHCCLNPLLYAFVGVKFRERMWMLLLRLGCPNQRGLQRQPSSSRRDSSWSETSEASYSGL
Summary of the method: (§1)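 Membranes (5 μg/well) from HEK293 cells stably expressing CXCR3, incubated with CXCL11 or ligands. Buffer 50 mM HEPES, 10 mM MgCl2, 100 mM NaCl, pH 7.2, with 3 μM GDP and 300 pM [35S]GTPγS, 1 h at room temperature. Filtered on GF/B, incorporated label counted. Response normalized to CXCL11 (α = 1) to give relative efficacy; mean ± SEM of ≥3 independent experiments.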

[2] = biological target: T2, C-X-C chemokine receptor type 3 (Homo sapiens, UniProt P49682); assay: Displacement of [125I]CXCL10 from CXCR3 expressed in HEK293 cells; assay type: cell-based
T2 sequence (P49682 whole entry): T1 sequence (whole entry)
Summary of the method: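 Competition binding against [125I]CXCL10 using membranes from HEK293 cells stably expressing CXCR3. Affinities reported as pKi; mean ± SEM of at least three independent experiments.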

[3] = biological target: T2, C-X-C chemokine receptor type 3; assay: Agonist activity at CXCR3 expressed in HEK293 cells by [35S]GTPgamma binding assay; assay type: functional, cell-based; summary of the method: as §1
[4] = biological target: T1, C-X-C chemokine receptor type 3 (Homo sapiens); assay: Agonist activity at CXCR3 expressed in HEK293 cells by CRE-luciferase reporter gene assay; assay type: functional, cell-based
Summary of the method: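 HEK293 cells stably expressing CXCR3, transfected with a CRE-luciferase reporter plasmid. Medium swapped for serum-free medium with 0.05% BSA plus ligands for 5 h. Then replaced by luciferin substrate solution (Tris-phosphate pH 7.8, glycerol, Triton X-100, DTT, MgCl2, 825 μM ATP, beetle luciferin) and luminescence read.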

[5] = biological target: T1, C-X-C chemokine receptor type 3 (Homo sapiens); assay: Agonist activity at CXCR3 expressed in HEK293 cells in presence of CXCR3 antagonist (R)-N-(1-(3-(4-ethoxyphenyl)-4-oxo-3,4-dihydropyrido[2,3-d]pyrimidin-2-yl)ethyl)-2-(4-fluoro-3-(trifluoromethyl)phenyl)-N-(pyridin-3-ylmethyl)acetamide by [35S]GTPgamma binding assay; assay type: functional, cell-based
Summary of the method: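 [35S]GTPγS incorporation on membranes (5 μg/well) of HEK293 cells stably expressing CXCR3. Buffer 50 mM HEPES, 10 mM MgCl2, 100 mM NaCl, pH 7.2, 3 μM GDP, 300 pM [35S]GTPγS, 1 h at room temperature. In antagonist mode, antagonist added 30 min before [35S]GTPγS. Read by filtration and counting.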

CC1(C)[C@H]2CC=C(C[N+](C)(C)Cc3ccc(-c4cccc(Br)c4)cc3)[C@@H]1C2
Ratio [1]: 0.08
Ki [2]: 200 nM

CC1(C)[C@H]2CC=C(C[N+](C)(C)Cc3ccc4c(c3)Cc3ccccc3-4)[C@@H]1C2
Ratio [1]: 0.03
Ki [2]: 398 nM

COc1ccccc1-c1ccc(C[N+](C)(C)CC2=CC[C@H]3C[C@@H]2C3(C)C)cc1
Ratio [1]: 0.36
EC50 [3]: 12600 nM
Ki [2]: 158 nM

CC1(C)[C@H]2CC=C(C[N+](C)(C)Cc3ccccc3)[C@@H]1C2
Ratio [1]: 0.04
Ki [2]: 2510 nM

CC1(C)[C@H]2CC=C(C[N+](C)(C)Cc3ccc(-c4cccc(Cl)c4)c(Cl)c3)[C@@H]1C2
Ratio [1]: 0.03
Ki [2]: 501 nM

CC1(C)[C@H]2CC=C(C[N+](C)(C)Cc3ccc(-c4c(Cl)cccc4Cl)cc3)[C@@H]1C2
Ratio [1]: 0.42
EC50 [3]: 2000 nM
Ki [2]: 398 nM

CC1(C)[C@H]2CC(C[N+](C)(C)Cc3ccc(-c4cccc(Cl)c4)cc3)=C[C@@H]1C2
Ratio [1]: 0.07
Ki [2]: 501 nM

CC1(C)[C@H]2CC=C(C[N+](C)(C)Cc3ccc(Cl)cc3)[C@@H]1C2
Ratio [1]: 0.02

CC1(C)[C@H]2CC=C(C[N+](C)(C)Cc3ccc(-c4ccccc4Cl)c(Cl)c3)[C@@H]1C2
Ratio [1]: 0.3
EC50 [3]: 794 nM
Ki [2]: 200 nM

CC1(C)[C@H]2CC=C(C[N+](C)(C)Cc3ccc(-c4ccccc4F)cc3)[C@@H]1C2
Ratio [1]: 0.2
EC50 [3]: 1260 nM
Ki [2]: 501 nM

CC1(C)[C@H]2CC(C[N+](C)(C)Cc3ccc(-c4ccccc4I)cc3)=C[C@@H]1C2
Ratio [1]: 1.05
EC50 [3]: 1580 nM
Ki [2]: 200 nM

CC1(C)[C@@H]2CC=C(C[N+](C)(C)Cc3ccc(-c4ccccc4I)cc3)[C@H]1C2
Ratio [1]: 0.98
EC50 [3]: 631 nM
Ki [2]: 50.1 nM

CCOc1ccc(-n2c([C@@H](C)N(Cc3cccnc3)C(=O)Cc3ccc(F)c(C(F)(F)F)c3)nc3ncccc3c2=O)cc1
Ratio [1]: 0
Ki [2]: 10 nM

CC1(C)[C@H]2CC=C(C[N+](C)(C)Cc3ccc(-c4ccccc4)cc3)[C@@H]1C2
Ratio [1]: 0.11
Ki [2]: 631 nM

CC1(C)[C@H]2CC[C@@H](C[N+](C)(C)Cc3ccc(-c4ccccc4I)cc3)[C@@H]1C2
Ratio [1]: 0.83
EC50 [3]: 1260 nM
Ki [2]: 100 nM

CC1(C)[C@H]2CC=C(C[N+](C)(C)Cc3ccc(-c4ccccc4I)cc3)[C@@H]1C2
Activity [4]: Active
Activity [5]: inactive
Ratio [1]: 0.99
EC50 [3]: 1000 nM
Ki [2]: 63.1 nM

CC1(C)[C@H]2CC=C(C[N+](C)(C)Cc3ccc(-c4cccc(Cl)c4)cc3)[C@@H]1C2
Activity [4]: inactive
Ratio [1]: 0.05
Ki [2]: 251 nM

CC1(C)[C@@H]2CC=C(C[N+](C)(C)Cc3ccc(-c4cccc(Cl)c4)cc3)[C@H]1C2
Ratio [1]: 0.05
Ki [2]: 316 nM

CC1(C)[C@H]2CC=C(C[N+](C)(C)Cc3ccc(-c4ccccc4Cl)cc3)[C@@H]1C2
Activity [5]: inactive
Ratio [1]: 0.73
EC50 [3]: 1580 nM
Ki [2]: 100 nM

NCCCC[C@H](NC(=O)[C@@H]1Cc2ccccc2CN1C(=O)CCC(=O)c1ccccc1)C(=O)NCC(c1ccccc1)c1ccccc1
Ratio [1]: 0.96
Ki [2]: 39.8 nM

CC1(C)[C@H]2CC=C(C[N+](C)(C)Cc3ccc(-c4cc(Cl)ccc4Cl)cc3)[C@@H]1C2
Activity [4]: Active
Ratio [1]: 0.64
EC50 [3]: 5010 nM
Ki [2]: 251 nM

CC1(C)[C@H]2CC=C(C[N+](C)(C)Cc3ccc(-c4ccccc4O)cc3)[C@@H]1C2
Ratio [1]: 0.07
Ki [2]: 2000 nM

CC1(C)[C@H]2CC=C(C[N+](C)(C)Cc3ccc(-c4ccccc4Br)cc3)[C@@H]1C2
Ratio [1]: 0.95
EC50 [3]: 794 nM
Ki [2]: 63.1 nM

CC1(C)[C@H]2CC=C(C[N+](C)(C)Cc3ccc(-c4ccccc4)c(Cl)c3)[C@@H]1C2
Ratio [1]: 0.06
Ki [2]: 631 nM

CC1(C)[C@H]2CC[C@@H](C[N+](C)(C)Cc3ccc(-c4cccc(Cl)c4)cc3)[C@@H]1C2
Ratio [1]: 0.07
Ki [2]: 501 nM

CC1(C)[C@H]2CC=C(C[N+](C)(C)Cc3ccc(-c4cccc(Cl)c4Cl)cc3)[C@@H]1C2
Ratio [1]: 0.31
EC50 [3]: 631 nM
Ki [2]: 398 nM

Cc1ccccc1-c1ccc(C[N+](C)(C)CC2=CC[C@H]3C[C@@H]2C3(C)C)cc1
Ratio [1]: 0.2
EC50 [3]: 1260 nM
Ki [2]: 158 nM

Cc1cccc(C)c1-c1ccc(C[N+](C)(C)CC2=CC[C@H]3C[C@@H]2C3(C)C)cc1
Ratio [1]: 0.19
EC50 [3]: 7940 nM
Ki [2]: 1000 nM
